Compound activity: PubChem BioAssay, The Scripps Research Institute Molecular Screening Center
A selection: hits, their analogues and other compounds. The true share with any hit is near 1.8%.
NPY Y1 blocker – NPY-Y1 (human) receptor antagonism; inhibition, % at 3.6 µM; HEK293-CNG Y1 cells, membrane potential fluorescence; NPY at EC95, then isoproterenol; 1% of 200,000 active; P25929; AID 1040;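 active = inhibition above the campaign mean inhibition of all tested compounds plus 3 SD, cut at about 20% in these data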;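 note: 0% = DMSO wells given NPY plus isoproterenol and 100% = isoproterenol alone without NPY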
Target sequence (P25929 whole entry, looked up): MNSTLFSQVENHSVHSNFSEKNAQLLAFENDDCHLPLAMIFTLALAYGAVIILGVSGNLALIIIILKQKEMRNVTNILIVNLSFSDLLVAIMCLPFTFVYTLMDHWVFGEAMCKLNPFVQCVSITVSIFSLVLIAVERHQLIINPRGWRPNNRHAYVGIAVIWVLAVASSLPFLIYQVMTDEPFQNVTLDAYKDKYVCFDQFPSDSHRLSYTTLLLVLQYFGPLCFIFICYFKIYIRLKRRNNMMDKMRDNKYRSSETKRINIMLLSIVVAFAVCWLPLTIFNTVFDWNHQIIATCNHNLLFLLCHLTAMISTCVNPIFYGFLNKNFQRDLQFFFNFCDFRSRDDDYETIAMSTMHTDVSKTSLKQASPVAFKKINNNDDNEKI
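Material: Y1- and CNG-channel-expressing HEK293 cells / Probe or stimulus: NPY 25 nM then isoproterenol 1 µM plus Ro 20-1724 25 µM / Doses: 3.6 µM single dose, DMSO 0.4% / Schedule: compound incubation 1 h at room temperature, readout 45 min post-stimulation / Signal: membrane potential fluorescence / Benchmarks: isoproterenol-only wells as full block versus NPY-plus-isoproterenol wells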
NPY-Y1 PAM-ag – human NPY-Y1 potentiation or agonism, primary screen; AID 1304; activation, % at 3.6 µM; NPY-Y1 expressing cells, potentiator/agonist activation; 0.37% of 220,000 active; in the data active = activation above about 33%, passing the limit was not always enough;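 note: cells stimulated with NPY at EC10 then isoproterenol at EC100; 0% = low agonist plus stimulus and 100% = saturating agonist plus stimulus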
NPY2 pot ag – potentiates or activates human NPY-Y2 receptor. P49146. cells expressing NPY-Y2, potentiator/agonist read-out. activation, % at 3.6 µM. 0.45% of 220,000 active. AID 1359; in the data active = activation above about 27%;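 note: cells stimulated with NPY near EC25 plus isoproterenol at EC100; 0% = vehicle plus submaximal agonist and 100% = vehicle plus saturating agonist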
Target sequence (P49146 whole entry, looked up): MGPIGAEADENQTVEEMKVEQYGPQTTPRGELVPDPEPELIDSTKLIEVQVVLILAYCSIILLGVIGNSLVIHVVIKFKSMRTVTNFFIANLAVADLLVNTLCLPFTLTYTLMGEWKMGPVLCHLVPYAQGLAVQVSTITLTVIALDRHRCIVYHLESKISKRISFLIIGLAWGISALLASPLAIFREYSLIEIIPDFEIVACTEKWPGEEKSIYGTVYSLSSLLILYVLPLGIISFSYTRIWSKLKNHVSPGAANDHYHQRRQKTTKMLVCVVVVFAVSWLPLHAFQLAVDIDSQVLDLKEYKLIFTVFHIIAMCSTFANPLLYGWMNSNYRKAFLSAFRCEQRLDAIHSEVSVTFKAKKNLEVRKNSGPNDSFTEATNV
NPY Y2 blocker – blocks the human neuropeptide Y Y2 receptor. inhibition, % at 2.7 µM. NPY-Y2 expressing cells, antagonist mode. AID 793. 0.99% of 140,000 active. P49146;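 note: 0% = vehicle with agonist challenge and 100% = reference antagonist with challenge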
NPY1 antag ctr – counter-screen for NPY-Y2 antagonists: human NPY-Y1 antagonism; shares compounds with NPY Y2 blocker; cell-based NPY-Y1 antagonism counterscreen; inhibition, % at 3.6 µM; 19% of 710 active; in the data active = inhibition above about 20%;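 note: cells challenged with NPY then isoproterenol with cAMP sensed through a CNG channel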
NPY-Y2 ant conf – confirmation of human neuropeptide Y receptor Y2 antagonists; 32% of 710 active; HEK293 NPY-Y2 CNG channel, membrane potential fluorescence; inhibition, % at 2.8 µM; shares compounds with NPY Y2 blocker;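 active = mean inhibition of triplicate wells above the hit cutoff set in the primary screen, cut at about 17% in these data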;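 note: 0% = DMSO with NPY challenge and 100% = BIIE0246 high control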
NPY-Y1 ant conf – human NPY-Y1 antagonism, confirmation; shares compounds with NPY Y1 blocker; HEK293-CNG NPY-Y1, membrane potential fluorescence, cAMP; NPY challenge against isoproterenol-raised cAMP; inhibition, % at 3.6 µM; 21% of 1,200 active; AID 1254; in the data active = inhibition above about 20%;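 note: 0% = vehicle with agonist plus stimulus and 100% = stimulus alone without agonist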
NPY2 antag ctr – counter-screen for NPY-Y1 antagonists: human NPY-Y2 antagonism | shares compounds with NPY Y1 blocker | HEK293 NPY-Y2 CNG membrane potential fluorescence; cells given NPY, then isoproterenol | inhibition, % at 3.6 µM | 28% of 1,200 active | AID 1255;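 note: 0% = DMSO with agonist challenge and 100% = reference antagonist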
NPY-Y2 confirm – confirmation of human NPY-Y2 receptor potentiators or agonists | AID 1539 | 20% of 450 active | activation, % at 3.6 µM | shares compounds with NPY2 pot ag | cell-based NPY-Y2 potentiator/agonist assay; in the data active = activation above about 33%
NPY-Y1 potentiator – NPY-Y1 potentiation or agonism as NPY-Y2 counter-screen | activation, % at 3.6 µM | 20% of 450 active | AID 1651 | shares compounds with NPY2 pot ag | Y1 HEK293-CNG cells, membrane potential fluorescence; in the data active = activation above about 45%;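 note: cells stimulated with submaximal NPY then isoproterenol with phosphodiesterase inhibitor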
NPY-Y1 ag 2 – human NPY-Y1 agonism as NPY-Y2 potentiator counter-screen. shares compounds with NPY2 pot ag. HEK293 Y1-CNGC, membrane potential fluorescence. activation, % at 3.6 µM. 37% of 450 active;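 active = activation above the mean of DMSO-only control wells plus 3 SD, cut at about 18% in these data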;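 note: cells stimulated with 1 µM isoproterenol plus the PDE inhibitor Ro 20-1724; 0% = isoproterenol with DMSO and no NPY and 100% = 40 nM NPY; Y1 agonists lower the membrane potential dye signal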
CNGC inh – cyclic nucleotide gated channel inhibition as counter-screen | shares compounds with NPY2 pot ag | HEK293-CNG parental, isoproterenol cAMP, membrane potential fluorescence | inhibition, % at 3.6 µM | 32% of 450 active | AID 1703;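 active = inhibition above the control-well mean plus 3 SD of those wells, cut at about 22% in these data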;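 note: 0% = DMSO with isoproterenol and 100% = DMSO without isoproterenol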
NPY-Y2 ag 2 – NPY-Y2 agonism, counter-screen for Y2 potentiators | activation, % at 3.6 µM | shares compounds with NPY2 pot ag | HEK293 Y2/CNGC cells, membrane potential fluorescence, agonist mode | 56% of 450 active;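 active = activation above the mean of solvent-only control wells plus 3 SD, cut at about 10% in these data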;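 note: cells stimulated by isoproterenol with no NPY added so direct agonism is tested; 0% = DMSO with isoproterenol alone and 100% = NPY at EC100 plus isoproterenol; agonism lowers probe fluorescence through less cAMP and CNG channel opening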
Starred values were filed as active, the others as inactive; . = no result shown; + = active, no number. Cut-off read from the data, not from the text of the source, unless noted: active = inhibition above about 17%; inactive = the rest.

SMILES | NPY Y1 blocker | NPY-Y1 PAM-ag | NPY2 pot ag | NPY Y2 blocker | others
Cc1ccc(N2CCN(CCc3ccccc3)CC2)cc1 | -1 | -14 | -1 | 0
O=c1c2ccccc2nc(C[n+]2ccccc2)n1-c1cccc(C(F)(F)F)c1 | 5 | 7 | -1 | .
Cc1ccc(S(=O)(=O)N(C)C)cc1NC(=O)C(C)[N+]12CCN(CC1)CC2 (centres undefined) | 5 | -2 | 2 | .
O=c1[nH]c(=S)n(C2CC2)c(O)c1C=NCCc1ccccc1 | . | -10 | -26 | .
CN1CCN(Cc2ccc(N)cc2)CC1 | 4 | 0 | -6 | .
C/C1=C\[C@@H](C)C/C=C/[C@H]2[C@@H]3O[C@]3(C)[C@@H](C)[C@H]3[C@H](Cc4c[nH]c5ccccc45)NC(=O)[C@]32C(=O)/C=C/C(=O)[C@@H]1O | 40* | 11 | 39* | . | NPY-Y1 ant conf=35*;NPY2 antag ctr=7;NPY-Y2 confirm=5;NPY-Y1 potentiator=5;NPY-Y1 ag 2=-1;CNGC inh=5;NPY-Y2 ag 2=17*
CN1CCN(c2ccccc2N)CC1 | 5 | 16 | -6 | 0
O=c1[nH]c(=O)n(CCc2ccccc2)c(O)c1C=NC1CC1 | . | -7 | 73* | . | NPY-Y2 confirm=-1;NPY-Y1 potentiator=0;NPY-Y1 ag 2=-3;CNGC inh=3;NPY-Y2 ag 2=-3
Cc1nc2c(c(=O)[nH]1)C(c1ccccc1Cl)c1c(c3ccccc3oc1=O)O2 (centres undefined) | . | 8 | 5 | .
Clc1ccc(COC(Cn2ccnc2)c2ccc(Cl)cc2Cl)c(Cl)c1 (centres undefined) | 23* | -63 | -12 | 16 | NPY-Y1 ant conf=30*;NPY2 antag ctr=25*
Cc1ccc(CN2C3CCCC2CC(NC(=O)Nc2cccc(F)c2)C3)cc1 (centres undefined) | -2 | -1 | 13 | .
Cn1c(O)c(C(=Nc2ccc(F)cc2)c2ccccc2Cl)c(=O)n(C)c1=O | . | 5 | 0 | .
C=CCNC(=S)Nc1ccc(OC(=O)Nc2ccc(Cl)c(Cl)c2)cc1 | . | 12 | 83* | . | NPY-Y2 confirm=10;NPY-Y1 potentiator=7;NPY-Y1 ag 2=2;CNGC inh=9;NPY-Y2 ag 2=10
COc1nc2ccccc2c(=O)n1-c1ccc(C)cc1 | 0 | -15 | 1 | 2
CN1CCN(c2cccc3c2C(=O)c2ccccc2C3=O)CC1 | -5 | 23 | 33* | -2 | NPY-Y2 confirm=29;NPY-Y1 potentiator=33;NPY-Y1 ag 2=18*;CNGC inh=24*;NPY-Y2 ag 2=33*
CC(C)OCCCNC(=O)c1c(N)n(CC2CCCO2)c2nc3ccccc3nc12 (centres undefined) | 25* | 5 | 0 | 23*
O=[N+]([O-])c1ccc(N2CCNCC2)c2ncccc12 | -8 | 74* | 47* | 0
O=S(=O)(c1ccc(F)cc1)N1CCCCC1c1cccnc1 (centres undefined) | . | 7 | -18 | .
CCN(CC)CCCNC(=O)c1c(O)c2ccccc2n(Cc2ccccc2)c1=O | 20* | -49 | -41 | 15 | NPY-Y1 ant conf=16;NPY2 antag ctr=26*
COc1cc(CN=Cc2c(O)n(C(C)(C)C)c(=O)[nH]c2=O)cc(OC)c1 | . | 8 | -3 | .
N#CC(C#N)=NNc1ccc(-n2ccc(C(F)(F)F)n2)cc1 | . | 55* | 68* | .
CCN1/C(=C\C=C\C2=[N+](CC)c3ccccc3C2(C)C)C(C)(C)c2ccccc21 | + | -434 | -337 | +
O=C(CN1CC=C(c2ccccc2)CC1)NC(=O)NCc1ccccc1 | 12 | -16 | -17 | .
CCC[N+]12CCC(CC1)C(=C(c1ccccc1)c1ccccc1)C2 | 12 | 10 | 2 | 3
CC(=O)OC(C)(C)/C=C/C(=O)[C@](C)(O)[C@H]1[C@H](O)C[C@@]2(C)[C@@H]3CC=C4[C@H](C[C@H](O)C(=O)C4(C)C)[C@]3(C)C(=O)C[C@]12C | 108* | -48 | 0 | 8
SMILES | NPY Y1 blocker | NPY-Y1 PAM-ag | NPY2 pot ag | NPY Y2 blocker | others
Oc1cccc(/C=N/NP(=S)(c2ccccc2)c2ccccc2)c1 | -1 | 17 | 12 | 2
C[C@H]1OC[C@@H](C[N+](C)(C)C)O1 | 44* | -70 | -15 | 6 | NPY-Y1 ant conf=36*;NPY2 antag ctr=22*
O=C(c1ccc(Cl)cc1)C1CCCN(C2CCSCC2)C1 (centres undefined) | 6 | -1 | 6 | .
Nc1ccccc1C(=O)OCC(=O)c1ccc2c(c1)OCCO2 | 5 | 9 | 1 | .
O=C(COC(=O)c1ccc(O)cc1)Nc1ccc(Cl)cc1C(=O)c1ccccc1 | 17 | -44 | -7 | 19* | NPY1 antag ctr=12;NPY-Y2 ant conf=9
Cc1cccc(N2CCN(CCc3ccccc3)CC2)c1C | 23* | -14 | -22 | 8 | NPY-Y1 ant conf=5;NPY2 antag ctr=8
O=c1[nH]c(=S)n(C2CC2)c(O)c1C=Nc1ccc2c(c1)OCO2 | . | -4 | -8 | .
CCCCOc1nc2ccccc2c(=O)n1-c1ccccc1 | 6 | -14 | -2 | 17* | NPY1 antag ctr=5;NPY-Y2 ant conf=18*
CC(=NCc1cccnc1)c1c(O)n(-c2ccc(Cl)cc2)c(=O)[nH]c1=O | . | -7 | 10 | .
OC(COCc1ccc(Cl)cc1)CN1CC=C(c2ccccc2)CC1 (centres undefined) | 9 | -19 | -9 | 19* | NPY1 antag ctr=8;NPY-Y2 ant conf=11
C[C@@H]1O[C@@H](O[C@H]2C[C@@H](O)[C@]3(CO)[C@H]4[C@H](O)C[C@]5(C)[C@@H](C6COC(=O)C6)CC[C@]5(O)[C@@H]4CC[C@]3(O)C2)[C@H](O)[C@H](O)[C@H]1O (some centres undefined) | 46* | -93 | -35 | 24*
CCCC[N+]12CCC(CC1)C(=C(c1ccccc1)c1ccccc1)C2 | 18 | -8 | -9 | 23* | NPY1 antag ctr=12;NPY-Y2 ant conf=11
COc1ccc2c(c1)c(C(=O)CN1CCN(C)CC1)c(C)n2Cc1ccccc1 | 25* | -111 | -20 | 16 | NPY-Y1 ant conf=8;NPY2 antag ctr=15
CN1CC=C(c2c[nH]c3ccccc23)CC1 | 36* | -2 | 0 | 2 | NPY-Y1 ant conf=6;NPY2 antag ctr=3
C1=C(c2c[nH]c3ccccc23)CCN(Cc2ccccc2)C1 | -4 | 6 | -6 | .
